Measurements taken from ChEMBL document CHEMBL1131244, “New alkenyldiarylmethanes with enhanced potencies as anti-HIV agents which act as non-nucleoside reverse transcriptase inhibitors” (J Med Chem, 1998).

Assays:
CCRF-CEM = assay: The compound is evaluated for the cytotoxic concentration for the mock-infected CEM cells; format: functional; conditions: Homo sapiens
How it was run: (§1)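 XTT cytoprotection assay in CEM-SS cells infected with HIV-1 RF, with uninfected cultures for cytotoxicity, in presence of fetal calf serum. Data as percent of uninfected drug-free control. EC50 is 50% protection from cytopathicity; CC50 is 50% cell death in uninfected cells; TI = CC50/EC50. Triplicates on each of two sister plates, plate EC50s averaged. Confirmed by supernatant RT and p24.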

CEM-SS [1] = assay: Inhibitory concentration for cytopathicity of HIV-1 in CEM-SS cells; format: functional, cell-based; conditions: Homo sapiens; how it was run: as §1
[2] = molecular target: T1, Human immunodeficiency virus type 1 reverse transcriptase (Human immunodeficiency virus 1, UniProt Q72547); assay: Inhibitory activity against human immunodeficiency virus (HIV) - 1 reverse transcriptase with rCdG as the template primer
How it was run: (§2)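 Reactions stopped with ice-cold 10% trichloroacetate, filtered through GF/C membrane, washed with ethanol, radiolabel counted by Cerenkov counting. AZTTP and nevirapine as positive controls; IC50 reported.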

CEM-SS [3] = assay: The compound is evaluated for the therapeutic index, which is the CC50 divided by the EC50.; format: functional; how it was run: as §1
CEM-SS [4] = assay: Inhibitory concentration for cytopathicity of HIV-1 RF in CEM-SS cells; NA means there was no observed inhibition of HIV-1 cytopathicity up to the cytotoxic concentration in uninfected cells.; format: functional, cell-based; how it was run: as §1
[5] = molecular target: Human immunodeficiency virus type 1 integrase (Human immunodeficiency virus 1, UniProt Q7ZJM1); assay: The compound is evaluated for the inhibitory against HIV -1 integrase. NI refers to no inhibition.
Sequence of Human immunodeficiency virus type 1 integrase (Q7ZJM1 whole entry): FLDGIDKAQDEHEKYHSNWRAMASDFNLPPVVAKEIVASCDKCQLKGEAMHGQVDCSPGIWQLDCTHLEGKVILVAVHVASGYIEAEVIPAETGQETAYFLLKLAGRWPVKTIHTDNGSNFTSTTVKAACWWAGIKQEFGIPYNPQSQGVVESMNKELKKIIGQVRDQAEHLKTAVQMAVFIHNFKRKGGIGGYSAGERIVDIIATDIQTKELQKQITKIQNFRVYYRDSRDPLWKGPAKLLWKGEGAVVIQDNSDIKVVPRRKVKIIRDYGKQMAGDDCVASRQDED

[6] = molecular target: Human immunodeficiency virus 1 nucleocapsid (Human immunodeficiency virus 1, UniProt Q76059); assay: Inhibition of HIV-1 Nucleocapsid protein p7 (no inhibition)
Sequence of Human immunodeficiency virus 1 nucleocapsid (Q76059 whole entry): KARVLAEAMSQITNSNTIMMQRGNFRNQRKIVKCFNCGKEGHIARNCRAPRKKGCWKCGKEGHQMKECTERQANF

[7] = molecular target: Human immunodeficiency virus type 1 protease (Human immunodeficiency virus 1, UniProt Q72874); assay: The compound is evaluated for the inhibitory against HIV -1 protease, a 30% inhibition of HIV-1 protease was observed at a concentration of 100 uM
[8] = molecular target: T1, Human immunodeficiency virus type 1 reverse transcriptase; assay: The compound is evaluated for the inhibitory against HIV -1 reverse transcriptase with rAdT as the template primer.; how it was run: as §2
[9] = The compound is evaluated for the therapeutic index, which is the CC50 divided by the EC50; format: functional; how it was run: as §1

Compound	CC50 (CCRF-CEM) [µM]	EC50 (CEM-SS [1]) [µM]	IC50 [2] [µM]	TI (CEM-SS [3])	EC50 (CEM-SS [4])	IC50 [5]	IC50 [6]	IC50 [7] [µM]	IC50 [8] [µM]	TI [9]
COC(=O)c1cc(C(=CCCN=[N+]=[N-])c2cc(Br)c(OC)c(C(=O)OC)c2)cc(Br)c1OC	> 316	1.1	94	>278						
COC(=O)C=C(c1cc(Cl)c(OC)c(C(=O)OC)c1)c1cc(Cl)c(OC)c(C(=O)OC)c1	25		16		Not Active					
COc1c(Cl)cc(C(=CCC(=O)O)c2cc(Cl)c(OC)c(C(=O)O)c2)cc1C(=O)O	> 316		> 100		Not Active					
COC(=O)c1cc(C(=CCCO)c2cc(Cl)c(OC)c(C(=O)OC)c2)cc(Cl)c1OC	16.8	8.6	> 100	2						
COC(=O)c1cc(C(=CCCCCO)c2cc(Cl)c(OC)c(C(=O)OC)c2)cc(Cl)c1OC	10.2				Not Active					
COC(=O)c1cc(C(=CCCN=[N+]=[N-])c2cc(Cl)c(OC)c(C(=O)OC)c2)cc(Cl)c1OC	41.8	0.27	2			No inhibition	Not Active	> 100	9.9	155
CCCCCC=C(c1cc(I)c(OC)c(C(=O)OC)c1)c1cc(I)c(OC)c(C(=O)OC)c1	> 316		11		Not Active					
COC(=O)c1cc(C(=CCCN)c2cc(Cl)c(OC)c(C(=O)OC)c2)cc(Cl)c1OC	15		63		Not Active					
CC1(C)OC(=O)c2cc(C(=CCCBr)c3cc(Cl)c4c(c3)C(=O)OC(C)(C)O4)cc(Cl)c2O1	176		> 100		Not Active					
COC(=O)c1cc(C(=CC(=O)O)c2cc(Cl)c(OC)c(C(=O)OC)c2)cc(Cl)c1OC	48		> 100		Not Active					
CC=C(c1cc(Br)c(OC)c(C(=O)OC)c1)c1cc(Br)c(OC)c(C(=O)OC)c1	10		26		Not Active					
